Measurements from ChEMBL document CHEMBL1125389, “Synthesis and use of 3-amino-4-phenyl-2-piperidones and 4-amino-2-benzazepin-3-ones as conformationally restricted phenylalanine isosteres in renin inhibitors” (J Med Chem, 1992).

Biological target: T1, Renin (Homo sapiens, UniProt P00797)
T1 sequence (P00797 whole entry): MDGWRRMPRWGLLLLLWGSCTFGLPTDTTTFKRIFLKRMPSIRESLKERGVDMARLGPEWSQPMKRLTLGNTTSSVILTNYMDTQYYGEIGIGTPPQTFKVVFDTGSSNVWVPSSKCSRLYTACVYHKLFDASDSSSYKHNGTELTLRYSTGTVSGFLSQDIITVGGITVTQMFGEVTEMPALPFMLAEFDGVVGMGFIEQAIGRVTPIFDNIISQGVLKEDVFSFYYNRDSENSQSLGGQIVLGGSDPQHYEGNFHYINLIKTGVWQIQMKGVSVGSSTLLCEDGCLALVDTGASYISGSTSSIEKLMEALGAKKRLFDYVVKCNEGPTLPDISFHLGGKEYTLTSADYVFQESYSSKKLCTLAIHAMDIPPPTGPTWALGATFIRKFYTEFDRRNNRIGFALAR
Experiment: Compound was evaluated for the inhibition of human plasma renin at pH 7.4
Format: cell-free
Method in brief: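 Human plasma renin activity measured by radioimmunoassay of generated angiotensin I, run in phosphate buffer at pH 7.4 and 37 °C. IC50 is the mean of three determinations.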

SMILES | IC50
CCCCNC(=O)[C@@H](C[C@H](O)[C@H](CC1CCCCC1)NC(=O)[C@H](CCCC)NC(=O)C(Cc1ccccc1)NC(=O)OC(C)(C)C)C(C)C (stereo not given in full) | 2.1 nM
CCCCNC(=O)[C@@H](C[C@H](O)[C@H](CC1CCCCC1)NC(=O)[C@H](CCCC)N1Cc2ccccc2C[C@H](NC(=O)OC(C)(C)C)C1=O)C(C)C | 1730 nM
CCCCNC(=O)[C@@H](C[C@H](O)[C@H](CC1CCCCC1)NC(=O)[C@H](CCCC)N1Cc2ccccc2C[C@H](N)C1=O)C(C)C | 2040 nM
CCCCNC(=O)[C@@H](C[C@H](O)[C@H](CC1CCCCC1)NC(=O)[C@H](CCCC)N1CC[C@H](c2ccccc2)[C@H](NC(=O)OC(C)(C)C)C1=O)C(C)C | 134 nM

Continued, values first:

IC50 | SMILES
> 20000 nM | CCCCNC(=O)[C@@H](C[C@H](O)[C@H](CC1CCCCC1)NC(=O)[C@H](CCCC)N1Cc2ccccc2C[C@H](N2C(=O)c3ccccc3C2=O)C1=O)C(C)C
0.84 nM | CCCCNC(=O)[C@@H](C[C@H](O)[C@H](CC1CCCCC1)NC(=O)[C@H](CCCC)NC(=O)C(Cc1ccccc1)NC(C)=O)C(C)C (stereo not given in full)
5910 nM | CCCCNC(=O)[C@@H](C[C@H](O)[C@H](CC1CCCCC1)NC(=O)[C@H](CCCC)N1CC[C@@H](c2ccccc2)[C@H](NC(=O)OC(C)(C)C)C1=O)C(C)C
87 nM | CCCCNC(=O)[C@@H](C[C@H](O)[C@H](CC1CCCCC1)NC(=O)[C@H](CCCC)NC(=O)C(Cc1ccccc1)N1C(=O)c2ccccc2C1=O)C(C)C (stereo not given in full)
21 nM | CCCCNC(=O)[C@@H](C[C@H](O)[C@H](CC1CCCCC1)NC(=O)[C@H](CCCC)N1CC[C@H](c2ccccc2)[C@H](NC(C)=O)C1=O)C(C)C
210 nM | CCCCNC(=O)[C@@H](C[C@H](O)[C@H](CC1CCCCC1)NC(=O)[C@H](CCCC)N1Cc2ccccc2C[C@H](NC(C)=O)C1=O)C(C)C
